Laboratory results as given in ChEMBL document CHEMBL4400554, “Ketamine esters and amides as short-acting anaesthetics: Structure-activity relationships for the side-chain” (Bioorg Med Chem, 2019).

Columns and labels:
Glutamate NMDA receptor = assay: Displacement of [3H] MK-801 from NMDA glutamate ion channel in Wistar rat brain membranes (minus cerebellum) after 3 hrs by scintillation counting analysis; assay type: cell membranes
Method in brief: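 Radioligand binding in Wistar rat brain (minus cerebellum) preparations with MK-801 as ligand.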

Rattus norvegicus [1] = assay: Short-acting anaesthetic activity in Sprague-Dawley rat assessed as dose causing loss of righting reflex at 20 mg/kg/min followed by dose reduction to 6.7 mg/kg/min dosed via infusion; assay type: functional
Method in brief: (§1)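 Rats (230 to 320g) restrained; drug at 10mg/ml infused via marginal tail vein cannula by syringe driver at 20 mg/kg/min until loss of righting reflex and PWR=1. Rate then cut to 6.7 mg/kg/min and titrated up-and-down for 10 min. PWR scored each minute by 1 s firm digital pressure on forepaw. Three rats per study, ketamine as within-group control, randomised order, ≥4 h between runs.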

Rattus norvegicus [2] = assay: Analgesic activity in Sprague-Dawley rat assessed as minimal dose for loss of pedal withdrawal reflex at 20 mg/kg/min followed by dose reduction to 6.7 mg/kg/min dosed via infusion; assay type: functional; conditions: read-out: MED; method in brief: as §1
Rattus norvegicus [3] = assay: Short-acting anaesthetic activity in Sprague-Dawley rat assessed as time for return of righting reflex after infusion stopped at 20 mg/kg/min followed by dose reduction to 6.7 mg/kg/min dosed via infusion; assay type: functional
Method in brief: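 Rats (230 to 320g) given tail-vein infusion of drug at 10mg/ml, 20 mg/kg/min until LORR and PWR=1, then 6.7 mg/kg/min titrated up-and-down to hold dorsal recumbency and PWR=1 to 10 min before stopping. Time from cessation to return of righting reflex recorded. Three rats per study, ketamine as own control, randomised order, ≥4 h recovery.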

[4] = target: Glutamate [NMDA] receptor; assay: Binding affinity to NMDA receptor (unknown origin); assay type: protein-complex assay, Homo sapiens
Method in brief: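 Radioligand binding on Wistar rat brain (minus cerebellum) preparations, MK-801 as ligand, in 5 mM Tris-acetate buffer pH 7.4, 3 h at 25°C; IC50 in µM.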

Compound | IC50 (Glutamate NMDA receptor) [µM] | EC (Rattus norvegicus [1]) [mg/kg] | minimal effective dose (Rattus norvegicus [2]) [mg/kg] | Time (Rattus norvegicus [3]) [s] | Ki [4] [µM]
CC(C)OC(=O)CCNC1(c2ccccc2Cl)CCCCC1=O (stereo not drawn) | 134 | 33 | 37 | 83 | –
COCCOC(=O)CCCCNC1(c2ccccc2Cl)CCCCC1=O (stereo not drawn) | 19 | >200 | > 200 | – | –
CN(C)C(=O)CCNC1(c2ccccc2Cl)CCCCC1=O (stereo not drawn) | 416 | 110 | 113 | 623 | –
CN(C)C(=O)CCCCNC1(c2ccccc2Cl)CCCCC1=O (stereo not drawn) | > 1000 | >200 | > 200 | – | –
CCOC(=O)C(C)CCCNC1(c2ccccc2Cl)CCCCC1=O (stereo not drawn) | 107 | 50 | 55 | 260 | –
COC(=O)CCCCCNC1(c2ccccc2Cl)CCCCC1=O (stereo not drawn) | 44 | >200 | > 200 | – | –
COC(=O)CCCCNC1(c2ccccc2Cl)CCCCC1=O (stereo not drawn) | 3 | 34 | 44 | 99 | –
CCOC(=O)CCOCCNC1(c2ccccc2Cl)CCCCC1=O (stereo not drawn) | 87 | >200 | > 200 | – | –
COC(=O)C(C)(C)CCCNC1(c2ccccc2Cl)CCCCC1=O (stereo not drawn) | 125 | 52 | > 200 | 580 | –
COC(=O)CCCCCCNC1(c2ccccc2Cl)CCCCC1=O (stereo not drawn) | 51 | >200 | > 200 | – | –
CCS(=O)(=O)CCNC1(c2ccccc2Cl)CCCCC1=O (stereo not drawn) | > 1000 | >200 | > 200 | – | –
CC(C)NC(=O)CCNC1(c2ccccc2Cl)CCCCC1=O (stereo not drawn) | 58 | 82 | > 200 | 82 | –
COC(=O)COCCNC1(c2ccccc2Cl)CCCCC1=O (stereo not drawn) | 13 | >200 | > 200 | – | –
CC(C)OC(=O)CNC1(c2ccccc2Cl)CCCCC1=O (stereo not drawn) | 45 | >200 | > 200 | – | –
CNC(=O)CCNC1(c2ccccc2Cl)CCCCC1=O (stereo not drawn) | 73 | 58 | > 200 | 85 | –
CNC(=O)CCCCNC1(c2ccccc2Cl)CCCCC1=O (stereo not drawn) | 77 | 83 | > 200 | 125 | –
CCNC(=O)CCNC1(c2ccccc2Cl)CCCCC1=O (stereo not drawn) | 935 | 112 | 139 | 237 | –
NC(=O)CCNC1(c2ccccc2Cl)CCCCC1=O (stereo not drawn) | 500 | >200 | > 200 | – | –
O=C1CCCCC1(NCCCN1CCCCC1)c1ccccc1Cl (stereo not drawn) | 41 | 67 | 130 | 556 | –
COC(=O)CNC1(c2ccccc2Cl)CCCCC1=O (stereo not drawn) | 308 | >200 | > 200 | – | –
O=C(CCNC1(c2ccccc2Cl)CCCCC1=O)Oc1ccccc1 (stereo not drawn) | 73 | >200 | > 200 | – | –
CNC1(c2ccccc2Cl)CCCCC1=O (stereo not drawn) [KETAMINE] | 0.7 | 23 | 28 | 1075 | 1.9
